Rows were chosen to be rich in hits. Some 2.5% of all compounds tested hit in one or more screens of this group.
TCR CD3 inh – human TCR-CD3 binding inhibition; TAMRA-labeled TCR probe fluorescence, biochemical; inhibition, % at 9.4 µM; 0.37% of 360,000 active; AID 651800; in the data active = inhibition above about 19%;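 also: recombinant mutant TCR 2C K166C tagged with TAMRA read by polarization; 0% = receptor in buffer alone and 100% = receptor with positive control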
ABHD4 inh – inhibitors of mouse ABHD4; inhibition, % at 8.92 µM; purified mABHD4, FP-Rh probe fluorescence polarization; 0.54% of 370,000 active; AID 720543;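 active = inhibition exceeding the mean over every tested compound plus 3 SD, cut at about 30% in these data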;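 also: 0% = plate median of compound wells and 100% = S159A mutant with DMSO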
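Material: mouse ABHD4 enzyme, wild type; Benchmarks: S159A mutant high control, sample median low control; Buffer or medium: HEPES pH 7.0, NaCl, Pluronic buffer; Signal: fluorescence polarization; Read-out: percent inhibition of probe binding, normalized to plate controls; Timing: pre-incubation 45 min, probe exposure 60 min, at 25 °C; Dosing: 8.92 µM, single dose.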
SIAE inh – human SIAE inhibition, primary screen. Q9HAT2. SIAE FP-Rh probe binding, fluorescence polarization. inhibition, % at 9.66 µM. 0.69% of 370,000 active;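 active = inhibition above a cutoff: mean of compounds within the control limits plus 3 SD of those, cut at about 17% in these data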;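 also: 0% = plate median of compound wells and 100% = probe without SIAE protein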
Target sequence (Q9HAT2 whole entry, looked up): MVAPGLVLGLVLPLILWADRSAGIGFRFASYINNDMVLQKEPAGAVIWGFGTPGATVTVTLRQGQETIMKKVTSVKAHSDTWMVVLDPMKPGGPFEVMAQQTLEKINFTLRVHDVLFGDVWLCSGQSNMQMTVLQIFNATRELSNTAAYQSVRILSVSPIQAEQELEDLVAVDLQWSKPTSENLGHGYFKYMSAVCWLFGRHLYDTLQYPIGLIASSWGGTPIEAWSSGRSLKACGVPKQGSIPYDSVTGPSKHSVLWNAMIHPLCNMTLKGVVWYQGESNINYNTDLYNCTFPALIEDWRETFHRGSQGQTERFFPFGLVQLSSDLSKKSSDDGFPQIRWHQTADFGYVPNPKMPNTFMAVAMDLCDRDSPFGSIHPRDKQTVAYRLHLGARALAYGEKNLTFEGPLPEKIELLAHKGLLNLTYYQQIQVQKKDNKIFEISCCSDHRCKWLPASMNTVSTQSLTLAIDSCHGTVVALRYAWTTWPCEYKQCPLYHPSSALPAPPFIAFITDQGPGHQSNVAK
PRMT1 inh – blocks human protein arginine methyltransferase 1; inhibition, % at 2.79 µM; recombinant PRMT1, activity-based probe fluorescence polarization; 1.3% of 370,000 active; Q99873;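 active = inhibition above about 21% made by adding two undisclosed values, limit read from the data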
HTRA1 inhibitor – blocks human HTRA1 serine peptidase; Q92743; recombinant HTRA1, FP-rhodamine activity-based probe, fluorescence polarization; inhibition, % at 5.96 µM; 0.5% of 340,000 active; AID 504803; in the data active = inhibition above about 36%;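 also: 0% = enzyme with DMSO and 100% = wells lacking enzyme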
SIAE inh conf – human SIAE inhibition, confirmation; shares compounds with SIAE inh; SIAE FP-Rh activity-based probe, fluorescence polarization; inhibition, % at 9.66 µM; 13% of 2,300 active;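 active = mean inhibition of the replicates above the hit cutoff set in the primary screen, cut at about 17% in these data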;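 also: 0% = SIAE with DMSO and probe and 100% = probe without SIAE; inhibitors lower polarization as more probe stays unbound to SIAE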
An asterisk follows results filed as active.

O=[N+]([O-])c1ccc(N/N=C/c2cccnc2)cc1 was read as TCR CD3 inh 2, ABHD4 inh 6, SIAE inh -7, PRMT1 inh 3 and HTRA1 inhibitor 1.
CCS(=O)(=O)Nc1ccc2c(c1)C(=O)N(C)[C@@H]1CC[C@H](CC(=O)OC)O[C@H]1CO2 was read as ABHD4 inh 3, SIAE inh -4 and PRMT1 inh -1.
O=C(NNC(=S)NC(=O)c1cccnc1)c1ccccc1 was read as TCR CD3 inh 15, ABHD4 inh 14, SIAE inh 8, PRMT1 inh 5 and HTRA1 inhibitor 7.
Screening CC(=O)CSc1ccc(S(=O)(=O)N2CCN(C)CC2)cn1 returned TCR CD3 inh -1, ABHD4 inh -1, SIAE inh 23*, PRMT1 inh 7, HTRA1 inhibitor 1 and SIAE inh conf -2.
For CCCCN(C(=O)c1c(CC)noc1C)c1c(N)n(CCCC)c(=O)[nH]c1=O the results were TCR CD3 inh -1, ABHD4 inh -6, SIAE inh 2, PRMT1 inh 4 and HTRA1 inhibitor -2.
COc1ccc2c(c1)-c1nc(NC(=O)c3ccco3)sc1CC2 was read as TCR CD3 inh 2, ABHD4 inh -9, SIAE inh 19*, PRMT1 inh 0, HTRA1 inhibitor -23 and SIAE inh conf -10.
Screening O=C(O)c1cccc(-n2sc3ccccc3c2=O)c1 returned TCR CD3 inh -1, ABHD4 inh -9, SIAE inh 18*, PRMT1 inh 93*, HTRA1 inhibitor -1 and SIAE inh conf 0.
Screening COc1ccc2cc(C(=O)N/N=C/c3cc(OC)c(OC)c(OC)c3)[nH]c2c1 returned TCR CD3 inh 3, ABHD4 inh 9, SIAE inh 28*, PRMT1 inh 0, HTRA1 inhibitor 0 and SIAE inh conf -9.
Screening NNC(=S)NC1CC2CC1C1C=CCC21 (stereo unspecified) returned TCR CD3 inh -7, ABHD4 inh -5, SIAE inh 2, PRMT1 inh 1 and HTRA1 inhibitor -12.
C=CCn1c(CNc2ccc(C)cc2)nnc1SCC(=O)N/N=C/c1ccc(O)cc1 was read as TCR CD3 inh 8, ABHD4 inh 3, SIAE inh 6, PRMT1 inh -3 and HTRA1 inhibitor 6.
For CC1=CCC(C(=O)O)C(C(=O)NC2CCCCC2)C1 (stereo unspecified) the results were TCR CD3 inh 3, ABHD4 inh 4, SIAE inh 22*, PRMT1 inh 4, HTRA1 inhibitor 8 and SIAE inh conf 2.
N#Cc1c(/N=C/c2cccnc2)sc2c1CCCC2 was read as TCR CD3 inh 7, ABHD4 inh 6, SIAE inh 22*, PRMT1 inh 0 and SIAE inh conf -1.
For C=CCn1c(CNC(=O)c2cccs2)nnc1SCC(=O)c1ccc(Br)cc1 the results were TCR CD3 inh 2, ABHD4 inh -5, SIAE inh 28*, PRMT1 inh -1, HTRA1 inhibitor -12 and SIAE inh conf 2.
`COc1cc(NC(=O)c2ccccc2F)c(OC)cc1NC(=O)CN1CCOCC1` gave TCR CD3 inh 0, ABHD4 inh 5, SIAE inh 17*, PRMT1 inh 6, HTRA1 inhibitor -6 and SIAE inh conf 3.
`COc1cc(/C=C2/C(=O)NN(c3ccc(F)cc3)C2=O)cc(Cl)c1O` gave TCR CD3 inh -1, ABHD4 inh 12, SIAE inh 6, PRMT1 inh 5 and HTRA1 inhibitor 7.
Screening COc1ccc(N2CCN(C(=O)c3ccccc3F)CC2)c([N+](=O)[O-])c1 returned TCR CD3 inh 3, ABHD4 inh -2, SIAE inh -2, PRMT1 inh -4 and HTRA1 inhibitor 7.
For O=C(Cc1ccc(Nc2nc3ccc(Br)cc3[nH]2)cc1)NCCc1cccs1 the results were TCR CD3 inh -1, ABHD4 inh 16, SIAE inh 20*, PRMT1 inh 0, HTRA1 inhibitor 9 and SIAE inh conf 7.
`Clc1cnc(Nc2cccnc2)c(Cl)c1` gave TCR CD3 inh 2, ABHD4 inh 5, SIAE inh -3, PRMT1 inh -4 and HTRA1 inhibitor 5.
For C/C(=N/NC(=O)CSc1nc2ccccc2s1)c1ccncc1 the results were TCR CD3 inh -5, ABHD4 inh -8, SIAE inh -5, PRMT1 inh -1 and HTRA1 inhibitor -9.
`O=C(NC1CCCC1)c1ccc2nc[nH]c2c1` gave TCR CD3 inh 4, ABHD4 inh 3, SIAE inh 4, PRMT1 inh 3 and HTRA1 inhibitor 4.
Screening CCOC(=O)c1ccc2c(c1)n(CC)c(/C=C/Nc1ccccc1)[n+]2CC returned TCR CD3 inh -6, ABHD4 inh 2, SIAE inh 18*, PRMT1 inh -6, HTRA1 inhibitor -1 and SIAE inh conf 5.
Screening c1ccc(CN2CCN(C3=Nc4cccc5cccc3c45)CC2)cc1 returned TCR CD3 inh 0, ABHD4 inh 6, SIAE inh -4, PRMT1 inh -1 and HTRA1 inhibitor 1.
COc1cc2cc(C(=O)N/N=C/c3ccccc3Cl)[nH]c2cc1OC was read as TCR CD3 inh 2, ABHD4 inh 16, SIAE inh 27*, PRMT1 inh -3, HTRA1 inhibitor 10 and SIAE inh conf 5.
For CC(C)(C)c1ccc(Cn2cnc(-c3ccc([N+](=O)[O-])cc3)c2)cc1 the results were TCR CD3 inh -4, ABHD4 inh 1, SIAE inh 4, PRMT1 inh 2 and HTRA1 inhibitor -40.
For COC(=O)c1ccc(C)c(NC(=O)C(CCSC)NC(=O)c2cc(OC)c(OC)c(OC)c2)c1 (stereo unspecified) the results were TCR CD3 inh 4, ABHD4 inh -1, SIAE inh 17*, PRMT1 inh -1, HTRA1 inhibitor 0 and SIAE inh conf -4.
Screening NS(=O)(=O)c1ccc(CNC(=O)c2cccnc2Cl)cc1 returned TCR CD3 inh 2, ABHD4 inh -1, SIAE inh 0, PRMT1 inh 2 and HTRA1 inhibitor 0.
Screening COC(=O)c1cc(NC(=O)COC(=O)CN2C(=O)C3CC=CCC3C2=O)cc(C(=O)OC)c1 (stereo unspecified) returned TCR CD3 inh -5, ABHD4 inh 8, SIAE inh 0, PRMT1 inh 4 and HTRA1 inhibitor 2.
`Clc1ccc(N/N=C/c2ccncc2)cc1Cl` gave TCR CD3 inh 3, ABHD4 inh 7, SIAE inh 24*, PRMT1 inh 0, HTRA1 inhibitor -6 and SIAE inh conf 19*.
For COc1ccc2nc(SCC(=O)Nc3nccs3)[nH]c2c1 the results were TCR CD3 inh -7, ABHD4 inh 4, SIAE inh 1, PRMT1 inh -2 and HTRA1 inhibitor -7.

Screening data from PubChem.
